# Mot1-301 SUMO = blocks SUMOylation pathway, rescuing yeast Mot1-301 growth. growth rescue, % at 18.8 µM. S. cerevisiae Mot1-301 growth rescue, ATP luminescence, 38.5C; percent above DMSO median, 100 means doubled. actives 1% (n = 320,000). AID 2716;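 active = every valid replicate shows activation above 250% relative to neutral control wells; inactive = the rest, any valid replicate at or below 250%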;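 also: OY570 slx delta 5 strain wells were the positive control but not used for scaling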
# Cneo AK release = causes C. neoformans cell lysis; adenylate kinase release luminescence, 4 h; normalised: neutral wells 0, clomiphene wells 100; lysis activity, % at 15 µM; actives 0.2% (n = 360,000); AID 651654;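 active = mean lysis activity across replicates of at least 80%, whatever share of replicates individually reach that level; inactive = mean lysis activity below 80%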
#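 Assay system: C. neoformans cells. Amount: yeast cell density of 5 × 10^6 cells/mL. Technique: AK luminescence. Buffer or medium: YPD. Times: static 4 h at 37 °C with compound, 1 h detection. Dosing: single-point compound dose. Read-out: lysis from increased AK signal.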
# Efflux pump inh = inhibitors of Candida antifungal efflux pumps expressed in yeast | S. cerevisiae Candida pump triplex, Nile Red efflux | actives 0.44% (n = 330,000) | AID 485275 | inhibition, % at 10 µM;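 active = plate passing quality check with inhibition over a set limit, or well fluorescence over plate mean plus 4 SD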;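 also: Nile Red retained in pooled yeast measured as flow cytometry median fluorescence; 0% = buffer negative control and 100% = Enniatin B positive control; higher means more Nile Red kept so more efflux inhibition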
# C2C12 statin = suppressors of simvastatin-induced myotoxicity in C2C12 myotubes. rescue of ATP level, % at 7.49 µM. ATP luminescence, 48 h; scaled: DMSO 0, geranylgeraniol control 100. AID 602340. actives 0.78% (n = 330,000);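 active = mean ATP rescue above about 67%, or every replicate alone reaching that limit, limit read from the data, passing the limit was not always enough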;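 also: myotubes were challenged with 10 µM simvastatin during compound exposure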
# Yeast cmpd fluor = flagged as fluorescent in efflux inhibitor counter-screen; actives 4% (n = 1,700); S. cerevisiae AD/pABC3, compound fluorescence, flow cytometry; AID 588517; shares compounds with Efflux pump inh; fluorescence ratio to DMSO, % at 10 µM;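 active = fluorescence ratio to DMSO above its plate's cutoff, the plate mean ratio plus 5 SD, cut at about 210% in these data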;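 also: unstained yeast with no Nile Red so the signal is compound autofluorescence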
# Mdr1 pump inh = inhibitors of Candida albicans Mdr1 efflux pump | S. cerevisiae AD/CaMDR1, Nile Red efflux, flow cytometry | inhibition, % at 10 µM | actives 1% (n = 1,700) | shares compounds with Efflux pump inh | AID 588518; in the data active = inhibition above about 26%;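 also: 0% = DMSO vehicle and 100% = reference inhibitor; higher means more Nile Red retained so more efflux inhibition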
# Cdr2 pump inh = Candida Cdr2 efflux pump inhibition. shares compounds with Efflux pump inh. S. cerevisiae AD/CaCDR2, Nile Red retention, flow cytometry. Nile Red retention ratio vs DMSO, % at 10 µM. actives 4% (n = 1,700). AID 588520; in the data active = Nile Red retention ratio vs DMSO above about 190%;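 also: higher ratio means more blocking of Cdr2 efflux of the dye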
# Cdr1 pump inh = blocks the Candida albicans Cdr1 efflux pump in yeast. shares compounds with Efflux pump inh. S. cerevisiae AD/CaCDR1, Nile Red efflux, flow cytometry. inhibition, % at 10 µM. actives 1% (n = 1,700). AID 588522;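 active = inhibition above the screen-wide mean plus twice its standard deviation, cut at about 32% in these data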
# * marks the source's active call; other numbers are inactive results; · = no result shown. This is a sample that favours compounds with a hit; in the whole collection about 1.8% have one here.
SMILES,Mot1-301 SUMO,Cneo AK release,Efflux pump inh,C2C12 statin,Yeast cmpd fluor,Mdr1 pump inh,Cdr2 pump inh,Cdr1 pump inh
N#CCCN(Cc1ccccc1)C(=O)Nc1ccc(F)cc1,-1.6,·,0.0,·,·,·,·,·
CCC(C)(C)NC(=O)C(c1ccc(OC)cc1)N(C(=O)CCC(=O)Nc1cc(C)on1)c1cccc(F)c1 (centres undefined),56.7,10.6,-0.2,-4.2,·,·,·,·
COc1ccc(Cl)cc1C(=O)O/N=C(\N)c1ccc(Cl)cc1,93.7,12.9,6.5*,·,113.5,-0.3,110.3,-0.1
Cc1ccc2nc(/C(C#N)=C\c3ccc(N4CCOCC4)o3)[nH]c2c1,47.8,·,0.5*,·,128.2,0.3,131.4,-0.1
O=C(c1cccnc1)N1CCN(S(=O)(=O)c2cccc(Cl)c2)CC1,-20.2,3.4,-0.5,·,·,·,·,·
COc1ccc(OC)c(S(=O)(=O)N(C)CC(=O)Nc2ccccc2OC)c1,-3.4,-0.2,0.2,5.2,·,·,·,·
O=C(COc1cc(Cl)ccc1Cl)Nc1nnc(C2CC2)s1,368.8,3.4,0.1,12.5,·,·,·,·
CC(=O)Nc1ccc(C(=O)N/N=C/c2ccc(F)cc2)cc1,15.7,·,0.6*,·,94.8,-0.3,102.9,0.0
CCC(Sc1nncn1C)C(=O)Nc1ccccc1OC (centres undefined),-19.2,4.8,0.5*,-4.2,106.2,-0.2,95.6,0.5
O=C(Nc1ccc(Nc2ccccc2)cc1)C(Cl)Cl,55.6,·,20.2*,·,118.2,0.2,111.6,0.1
C/C(=N\NC(=O)CSCc1ccc([N+](=O)[O-])cc1)c1cccc(Br)c1,5.1,0.4,-0.1,-2.5,·,·,·,·
CC(OC(=O)C1=NNC(=O)CC1)C(=O)Nc1ncc(Cl)cc1Cl (centres undefined),62.3,·,0.1,·,·,·,·,·
CNC[C@H]1Oc2ncc(C3=CCCC3)cc2C(=O)N([C@H](C)CO)C[C@H]1C,·,·,·,14.8,·,·,·,·
COc1ccc(C(=O)Nc2sc3c(c2C#N)CCN(C(C)=O)C3)cc1,-20.0,-0.9,0.8*,-17.3,98.9,-0.2,89.9,0.0
N#Cc1c(-c2ccccc2)cc(-c2cccs2)nc1SCC(=O)O,11.1,-2.0,1.3*,9.9,114.3,-0.2,87.3,0.0
NC(=O)c1cccc(S(=O)(=O)N2CCCCC2)c1,-4.2,·,0.3,-1.2,·,·,·,·
Cc1cc(C)n2nc(SCC(=O)NC(=O)c3ccc(OC(F)F)cc3)nc2n1,-8.7,-0.8,0.0,0.4,·,·,·,·
O=C(CSc1cccc[n+]1[O-])Nc1ccccc1Oc1ccccc1,4.1,-1.5,1.0*,-2.6,110.0,0.1,118.7,0.0
O=[N+]([O-])c1ccc(Cl)c(NC(=S)N2CCCC2)c1,-16.4,-0.1,0.2,7.0,·,·,·,·
C[C@H](CO)N1C[C@H](C)[C@@H](CN(C)S(=O)(=O)c2ccccc2)Oc2c(NC(=O)Nc3ccccc3)cccc2C1=O,·,6.4,0.7,-11.2,100.2,-0.1,105.7,-0.1
O=C1/C(=C/c2cccc(Br)c2)SC(=S)N1/N=C/c1cc([N+](=O)[O-])ccc1O,106.2,·,0.0,1.2,96.6,0.1,83.1,-0.1
Cc1cc(NC(=O)CCC(=O)N(Cc2ccco2)C(C(=O)NC2CCCCC2)c2ccccc2)no1 (centres undefined),-15.4,1.4,0.1,3.6,104.5,-0.1,118.5,0.0
COc1ccccc1CNC(=O)C[C@H]1CC[C@@H]2[C@H](COc3ccc(NS(=O)(=O)c4ccc(C)cc4)cc3C(=O)N2C)O1,·,-5.5,·,-11.4,·,·,·,·
Cc1cc(N2CCCCC2)nc(-c2ccc(Br)cc2)n1,·,·,0.0,·,·,·,·,·
COc1ccc(S(=O)(=O)N2CCOC2CNC(=O)C(=O)NCc2ccc3c(c2)OCO3)cc1OC (centres undefined),14.4,0.1,-0.1,-1.0,107.8,-0.1,99.7,-0.2
SMILES,Mot1-301 SUMO,Cneo AK release,Efflux pump inh,C2C12 statin,Yeast cmpd fluor,Mdr1 pump inh,Cdr2 pump inh,Cdr1 pump inh
COc1cccc(-c2nnc(NC(=O)Cc3cccs3)s2)c1,-2.2,-0.6,-0.1,-1.0,·,·,·,·
COc1ccc(NC(=O)/C(C#N)=C/c2ccc(OCc3ccccc3F)cc2)cc1,7.2,·,6.5*,·,95.5,0.0,100.1,-0.1
Cc1ccc(C(C(=O)NC2CCCC2)N(C(=O)CCC(=O)Nc2cc(C)on2)c2ccccc2)cc1 (centres undefined),-1.3,·,-0.1,8.2,110.1,0.4,122.6,0.5
C=CCN(C(=O)c1csnn1)C(C(=O)NC1CCCCC1)c1ccccc1F (centres undefined),-7.7,1.7,0.2,-8.4,·,·,·,·
O=C(CSc1ccc(Br)cc1)N1CCN(S(=O)(=O)c2ccccc2)CC1,8.9,-0.3,2.0*,14.8,104.5,0.0,105.1,0.1
O=C(C/C=N/OCc1ccc(Cl)cc1)c1cnc(-c2ccccc2)s1,306.3,-1.6,0.3,-2.1,·,·,·,·
CC1Cc2ccccc2N1C(=O)CSc1nn2c(=O)c(C(C)(C)C)nnc2s1 (centres undefined),-6.6,·,0.4,·,·,·,·,·
O=C1/C(=C\c2ccc(O)cc2)SC(=S)N1/N=C/c1ccc(O)cc1,-9.0,-4.0,0.2,·,96.6,-0.3,106.3,0.0
CCc1ccc(OCC(=O)NC(NC(=S)Nc2ccccc2OC)C(Cl)(Cl)Cl)cc1 (centres undefined),-20.1,·,0.1,·,·,·,·,·
O=C(c1cc(-c2ccccc2Cl)nc2ccc(Br)cc12)N1CCN(c2ccccn2)CC1,233.8,-2.0,5.3*,11.7,91.0,-0.3,92.0,0.0
COc1ccc(C2c3ccc4ccccc4c3Oc3ncn(CCN4CCOCC4)c(=N)c32)cc1 (centres undefined),-23.3,8.2,1.0*,-31.5,107.9,-0.4,112.4,0.0
O=[N+]([O-])c1ccc(N2CCc3ccccc3C2)nc1,-0.3,3.7,0.6*,-5.4,109.9,0.1,131.0,0.0
O=C1Nc2cc(Cl)ccc2C1(N1CCNCC1)C(F)(F)F (centres undefined),-6.3,0.0,-0.1,-2.9,·,·,·,·
CCCc1c(C(=O)N/N=C/c2c(OC)ccc3ccccc23)nnn1-c1nonc1N,-12.3,-1.5,0.4,-26.0,104.5,0.1,102.9,0.0
O=C1N=c2ccccc2=C1c1sc(NS(=O)(=O)Cc2ccccc2)nc1O,-8.4,-1.0,0.7*,-10.7,96.6,0.4,94.0,0.0
Cc1nnc(SCC(=O)NCc2ccco2)n1-c1ccccc1,-12.9,2.5,0.0,1.0,·,·,·,·
CCNC(=S)N(CCc1ccccc1C)Cc1cc2cc(OC)c(OC)cc2[nH]c1=O,-12.3,·,0.4,·,·,·,·,·
Cc1cc(NC(=O)CCC(=O)N(Cc2ccco2)C(C(=O)NC2CCCC2)c2ccccc2C)no1 (centres undefined),-6.5,-1.4,0.1,-24.6,85.4,-0.4,89.9,-0.1
CC(C)NC(=O)Nc1cccc2c1O[C@H](CN(C)S(=O)(=O)c1ccc(F)cc1)[C@@H](C)CN([C@H](C)CO)C2=O,·,-0.4,0.2,-6.9,111.5,0.1,105.7,0.2
CCCNC(=O)C[C@@H]1CC[C@H]2[C@@H](COC[C@@H](O)CN2C(=O)c2cc(Cl)cc(Cl)c2)O1,·,0.7,·,12.4,·,·,·,·
